# In the library only some 2.4% were active in any assay of this set; here they are far more common.
# EWS-Fli inh = EWS/Fli-driven NR0B1 reporter inhibitors, primary screen, A673 cells, NR0B1 luciferase, luminescence, MLPCN library. viability-normalised. inhibition, % at 12.6 µM. 350,000 tested, 0.67% active. AID 651661, 2012;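 active = mean inhibition of at least 50% after viability correction, with every replicate also passing that limit; inconclusive = mean reaches 50% but only one of two replicates passes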;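 note: firefly luciferase signal divided by Alamar Blue viability fluorescence both relative to DMSO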
# rRNA inh HTS = reduced GFP signal of wild-type E. coli, primary screen, bacterial rRNA inhibitor project, GFP/RFP fluorescence, OD600, single point; GFP signal change (wild-type ribosome), % (concentration not given with the values); AID 720706, 2013; 350,000 tested, 1.6% active; E. coli WT GFP vs humanized-ribosome RFP mutants, 24 h; stronger effect = lower value; DMSO median 0, no signal -100;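 active = significant combined selectivity score with lowered wild-type GFP, culture density cut under 30%, mutant RFP and density less affected; inactive = any of these conditions unmet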
# LGR2 inh = inhibitors of bursicon-induced LGR2 CRE-luciferase signal, primary screen, cell-based, HEK293, CRE-luciferase reporter, bursicon stimulation. Drosophila bursicon receptor LGR2 (rickets). bursicon-stimulated, 4 h. inhibition, % at 9.99 µM. 380,000 tested, 0.35% active;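 active = drop in luminescence signal, shown as inhibition above about 50% in the replicate tests, limit read from the data, passing the limit was not always enough; inconclusive = probably only some replicates passing the limit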;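 note: agonist challenge used bursicon conditioned medium at about half maximal strength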
# E-sel inducer = E-selectin induction in HUVECs, primary screen, imaging, HUVEC, immunofluorescence imaging, single point; 260,000 tested, 0.37% active; normalized: neutral wells 0, TNF-alpha wells 100; P16581; AID 686992, 2013; activation, % at 7.58 µM;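 active = mean E-selectin-positive cell signal at least 10% of the positive control, reached in at least 60% of replicates, without over 20% cell loss; inconclusive = no rule given, readout overlaps actives, possibly toxicity-flagged; inactive = the rest, including those meeting only one limit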
# Target sequence (P16581 whole entry, looked up): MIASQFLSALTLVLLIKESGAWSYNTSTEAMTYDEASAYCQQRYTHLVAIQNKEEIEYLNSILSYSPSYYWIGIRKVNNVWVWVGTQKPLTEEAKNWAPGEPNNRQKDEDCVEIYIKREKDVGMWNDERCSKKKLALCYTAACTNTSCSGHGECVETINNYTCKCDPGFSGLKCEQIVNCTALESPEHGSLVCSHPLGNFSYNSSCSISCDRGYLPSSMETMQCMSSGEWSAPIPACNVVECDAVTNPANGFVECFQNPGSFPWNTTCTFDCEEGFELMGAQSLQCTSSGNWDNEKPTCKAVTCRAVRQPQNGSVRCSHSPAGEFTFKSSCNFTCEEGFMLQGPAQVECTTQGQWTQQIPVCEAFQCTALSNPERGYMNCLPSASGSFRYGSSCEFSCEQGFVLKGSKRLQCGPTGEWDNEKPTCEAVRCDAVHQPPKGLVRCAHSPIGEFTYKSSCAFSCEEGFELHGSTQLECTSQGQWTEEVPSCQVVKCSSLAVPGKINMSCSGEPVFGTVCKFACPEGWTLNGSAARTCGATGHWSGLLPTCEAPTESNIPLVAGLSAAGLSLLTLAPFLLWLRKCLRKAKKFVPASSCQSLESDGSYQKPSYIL
#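 Read-out basis: % PE-positive cells; Test system: HUVEC primary endothelial cells; Technique: immunofluorescence imaging; Dosing: single-point compound dose.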
# A number is an active result; . = inactive; ? = inconclusive; / = no result given; ! = a repeat was not active.
SMILES,EWS-Fli inh,rRNA inh HTS,LGR2 inh,E-sel inducer
C/C(=N\NC(=O)c1cc(C(C)C)[nH]n1)c1ccco1,.,.,.,27
CN(Cc1ccccc1)C(=O)c1[nH]cnc1C(=O)NCc1ccccc1,.,-28,.,.
CCC(=O)N1CC[C@H]2[C@H](CO)Nc3ccc(C#Cc4cccnc4)cc3[C@H]21,.,.,.,.
CC(C)NC(=O)N(C)C[C@@H]1Oc2c(N)cccc2C(=O)N(C)C[C@@H]1C,/,.,/,/
Cc1cc(C(=O)N/N=C/c2cc(Br)cc(Br)c2OC(=O)c2cccc(F)c2)n[nH]1,.,-31,.,/
COc1cc(OC)cc(C(=O)NCC2CCN(C(=O)C(=O)c3cc4ccccc4o3)CC2)c1,.,.,.,.
COc1ccc(S(=O)(=O)Nc2ccc3c(c2)C(=O)N([C@H](C)CO)C[C@@H](C)[C@@H](CN(C)Cc2ccc(Cl)c(Cl)c2)O3)cc1,.,.,.,29
C[C@@H]1CN([C@H](C)CO)C(=O)c2cc(NC(=O)Nc3ccc(F)cc3)ccc2O[C@H]1CN(C)S(=O)(=O)c1ccc(F)cc1,.,.,.,.
O=C(O)CSc1cc(NS(=O)(=O)c2cccc([N+](=O)[O-])c2)c2ccccc2c1O,.,-34,?,/
Cc1cccc(C)c1-n1nnnc1C(c1ccnc2ccccc12)N1CCN(CCN(C)C)CC1 (stereo unspecified),.,.,.,.
CCOc1ccc(-c2c(=O)n(O)c3ccccc3[n+]2[O-])cc1,.,-20,.,.
COc1ccc(NC(=O)N(C)C[C@@H]2OCCCC[C@@H](C)Oc3ccc(NC(=O)NC4CCCCC4)cc3C(=O)N([C@H](C)CO)C[C@H]2C)cc1,.,.,.,/
O=C(NN1C(=O)/C(=C/c2ccc(O)c(O)c2)SC1=S)c1ccccc1,.,-31,.,/
Fc1ccccc1N=C1NN=C(c2ccccc2)CS1,.,.,.,.
CN(C)C(=O)c1cccc(-c2ccc(C3[C@@H]4CN(C(=O)c5ccccn5)C[C@H]3N4)cc2)c1 (stereo partly specified),58!,.,.,.
COc1ccc(NS(=O)(=O)c2cccc(NC(=O)c3ccc(Cl)nc3)c2)cc1,.,-25,.,/
C[C@H](CO)N1C[C@H](C)[C@H](CN(C)CC2CC2)Oc2ccc(NC(=O)Cc3ccccc3)cc2C1=O,.,.,.,.
O=S(=O)(Oc1ccccc1)c1ccc(Cl)c(Cl)c1,.,.,.,.
O=C(O)C(Cc1ccc(O)c([N+](=O)[O-])c1)N1C(=O)c2ccccc2C1=O (stereo unspecified),.,.,.,.
O=C(c1ccc(Br)cc1)c1cc2ccc(O)cc2oc1=O,.,.,.,46
Cc1onc(C(=O)N2CCN(c3ccccc3)CC2)c1[N+](=O)[O-],/,.,.,/
CN(C)CCNC(=O)c1cccc2nc3cccc(F)c3nc12,56.2,.,.,.
COc1ccc2nc(N3C(=O)C(O)=C(C(=O)c4ccco4)C3c3ccc(C)o3)sc2c1 (stereo unspecified),.,.,.,.
CC(C)CC#Cc1ccc([C@H]2[C@@H](CO)N3C(=O)CN(C(=O)NC(C)C)C[C@@H]23)cc1,/,.,/,/
COc1cc(/C=C(\C#N)C(N)=O)ccc1OS(=O)(=O)c1ccc(C)cc1,.,-24,.,/
SMILES,EWS-Fli inh,rRNA inh HTS,LGR2 inh,E-sel inducer
COc1ccc(NC(=O)c2oc3ccccc3c2NC(=O)C2CCCO2)cc1OC (stereo unspecified),.,-36.8,.,/
O=c1c(Cl)c(Cl)cnn1Cc1nnc(-c2ccc(Cl)cc2)o1,.,.,104,.
COc1cccc2c1C(CO)N1C(C#N)C3CC(C(=O)O)C(C1C2)N3C (stereo unspecified),.,.,91.9,/
O=C(C[C@H]1C=C[C@@H](NS(=O)(=O)c2ccc(F)cc2)[C@@H](CO)O1)NCCN1CCCCC1,.,.,.,.
CC1Cc2ccccc2N1C(=S)NC(=O)c1ccco1 (stereo unspecified),.,-27,.,.
O=C(NC1CCCC1)[C@@H]1[C@@H](CO)[C@@H]2Cn3c(ccc(-c4ccccc4)c3=O)[C@H]1N2,.,.,.,.
CCCc1c(C(=O)N2CCN(c3ccccc3OC)CC2)cnn1-c1ccccc1,.,.,.,.
COc1ccc2cc(CNCCOCCOCCNCc3ccc4cc(OC)ccc4c3)ccc2c1,55.6,.,102.7,.
O=C(NCCc1ccccc1)[C@H]1[C@H](CO)[C@H]2Cn3c(ccc(-c4ccccc4)c3=O)[C@@H]1N2,.,.,.,.
C=CCN=C1NC(CCc2ccccc2)C(C(=O)OC)=C(C)N1Cc1cccc(C(F)(F)F)c1 (stereo unspecified),.,.,62,.
Cc1cc(C)c2nc(N3CCC(C(=O)NCC4CCCO4)CC3)sc2c1 (stereo unspecified),/,.,.,.
COc1ccc(S(=O)(=O)Nc2cccc(-c3ccc4nncn4n3)c2)cc1F,56,.,.,/
COc1ccc2c3c(n(C)c2c1)[C@H](CO)N(C(=O)CC1CC1)CC31CN(C(=O)C2CC2)C1,/,.,/,/
Nc1ccc(C(=O)Nc2ccc3nc(-c4ccncc4)[nH]c3c2)cc1,.,-33,.,/
Cc1ccc(Cn2ncc(Cl)c(Cl)c2=O)cc1,/,.,.,.
COc1ccc(S(=O)(=O)Nc2cccc3c2O[C@@H](CN(C)C(=O)NC(C)C)[C@@H](C)CN([C@@H](C)CO)C3=O)cc1,.,.,.,/
CN1CCN(c2ccc(NC(=S)NC(=O)c3cccc4ccccc34)cc2)CC1,65,.,.,/
CCN1C(=O)S/C(=C/c2ccc(Sc3nc4ccccc4[nH]3)o2)C1=O,.,-23.1,.,.
CCn1c(NN)nc2sc3c(c2c1=O)CCC3,/,/,.,/
CC(C)NC(=O)Nc1ccc2c(c1)CC(=O)N([C@@H](C)CO)C[C@H](C)[C@H](CN(C)Cc1ccc(C(=O)O)cc1)O2,.,.,.,42
COc1ccc2nc(C)cc(N/N=C/c3ccc(F)cc3)c2c1,71,.,69,.
CNC(=O)C[C@H]1CC[C@@H]2[C@H](COc3ccc(NC(=O)NC4CCCC4)cc3C(=O)N2C)O1,.,.,.,.
CO[C@@H]1CN(C)C(=O)c2ccc(NS(C)(=O)=O)cc2OC[C@H](C)NC[C@@H]1C,.,.,.,.
CC(=O)Nc1nc2cc3c(cc2s1)OCCO3,.,.,.,/
C[C@@H]1CCCCO[C@@H](CN(C)Cc2ccncc2)[C@H](C)CN([C@H](C)CO)C(=O)c2cc(NS(C)(=O)=O)ccc2O1,.,.,.,.
SMILES,EWS-Fli inh,rRNA inh HTS,LGR2 inh,E-sel inducer
CCOCCCNC(=O)c1ccc2c(c1)N=C(CC)c1cc(Br)ccc1S2,61.2,.,.,/
Cc1ccc(S(=O)(=O)N(C)C[C@@H]2Oc3ncc(-c4ccccc4)cc3C(=O)N([C@@H](C)CO)C[C@H]2C)cc1,.,.,.,.
Cc1c(Cl)cccc1NC(=S)C(=C([O-])c1ccc(Cl)s1)[n+]1ccccc1,.,-11,/,.
COC(=O)C[C@H]1CC[C@H]2[C@@H](COc3ccc(NC(=O)Nc4cc(C)cc(C)c4)cc3C(=O)N2C)O1,.,.,.,.
C[C@@H]1CN([C@@H](C)CO)C(=O)c2cc(NC(=O)Cc3ccccc3)ccc2O[C@@H](C)CCCCO[C@@H]1CN(C)C(=O)Nc1ccc2c(c1)OCO2,.,.,.,.
Cc1ccc(S(=O)(=O)Nc2ccc3c(c2)C(=O)N([C@@H](C)CO)C[C@H](C)[C@H](CN(C)Cc2ccc(C(F)(F)F)cc2)OCCCC[C@@H](C)O3)cc1,.,.,.,/
C[C@H](CO)N1C[C@H](C)[C@@H](CN(C)C(=O)NC2CCCCC2)Oc2ccc(N(C)C)cc2C1=O,/,.,.,.
C[C@H](CO)N1C[C@H](C)[C@@H](CN(C)S(C)(=O)=O)Oc2ccc(NS(=O)(=O)c3cccs3)cc2C1=O,.,.,.,428.5
CC1(CCc2ccccc2)NC(=O)N(CC(=O)N2CCCCCC2)C1=O (stereo unspecified),.,.,.,.
COc1ccccc1/C=C1\SC(=S)N(CC(=O)Nc2nnc(C)s2)C1=O,60.0,.,.,.

# Source: PubChem (Broad Institute)
